Results: publication PMC7711931 (ACS Omega, 2020)
pEC50, pIC50, pKd: −log10 of the molar value.

Tests used:
TR4-LBD [1] = target: T1, TR4-LBD (Homo sapiens, UniProt P49116); experiment: SPRi assay: binding of TR4-LBD to the immobilized FDA-approved drug library
T1 sequence (P49116 341-583 limits assumed): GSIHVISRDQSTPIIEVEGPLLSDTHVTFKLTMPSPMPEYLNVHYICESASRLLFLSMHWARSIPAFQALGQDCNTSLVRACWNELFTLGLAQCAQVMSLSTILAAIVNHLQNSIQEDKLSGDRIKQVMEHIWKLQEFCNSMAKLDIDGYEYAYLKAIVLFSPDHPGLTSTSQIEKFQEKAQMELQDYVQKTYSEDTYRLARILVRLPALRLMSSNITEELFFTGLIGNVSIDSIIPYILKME

TR4 = target: T2, TR4 (Homo sapiens, UniProt P49116); experiment: Dual-luciferase reporter assay of TR4 transactivation; type: cell-based; settings: for Luciferase activity (TR4 transactivation), validation of the reporter system: 293T cells cotransfected with pGLO-TR4RE-Dluc and TR4 (Figure 2B); for Effect on TR4 transactivation: 10 μM, 24 h, 293T cells, DMSO negative control (Figure 3A); for Effect on TR4 transactivation in the presence of ATRA: drug 10 μM, ATRA 20 μM (Figure 3E)
T2 sequence (P49116 1-596): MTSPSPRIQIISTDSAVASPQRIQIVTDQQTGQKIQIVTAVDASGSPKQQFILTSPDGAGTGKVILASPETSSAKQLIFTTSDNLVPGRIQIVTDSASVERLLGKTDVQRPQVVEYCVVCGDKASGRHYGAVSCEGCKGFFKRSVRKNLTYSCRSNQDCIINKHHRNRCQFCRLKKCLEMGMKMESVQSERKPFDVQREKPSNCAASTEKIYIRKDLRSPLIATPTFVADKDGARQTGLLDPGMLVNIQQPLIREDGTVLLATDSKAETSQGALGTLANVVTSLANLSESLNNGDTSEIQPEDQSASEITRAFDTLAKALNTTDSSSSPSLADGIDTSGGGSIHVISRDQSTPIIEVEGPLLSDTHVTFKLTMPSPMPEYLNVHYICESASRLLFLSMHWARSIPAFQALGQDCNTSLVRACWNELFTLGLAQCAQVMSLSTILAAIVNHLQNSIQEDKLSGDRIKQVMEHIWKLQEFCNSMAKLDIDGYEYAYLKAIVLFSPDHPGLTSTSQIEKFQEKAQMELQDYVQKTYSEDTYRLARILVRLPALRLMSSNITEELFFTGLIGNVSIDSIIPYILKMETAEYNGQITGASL
Procedure, shortened: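 TR4RE-TK-firefly luciferase cassette from pGL3-(DR)3-TK subcloned into pmirGLO, giving a dual-luciferase reporter. Cells were cotransfected with reporter and TR4 expression plasmid for 24 h, then exposed to test compound for another 24 h: 10 μM for screening or a dose range for curves, with DMSO as negative control. Some arms included ATRA 20 μM. Luciferase was read with a dual-luciferase kit. Means of three independent experiments.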

TR4-LBD [2] = target: T1, TR4-LBD; experiment: Circular dichroism spectra of TR4-LBD with or without drug; settings: TR4-LBD 0.2 mg/mL, drug 20 μM, 5 mM phosphate buffer pH 7.4
Procedure, shortened: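 TR4 ligand-binding domain was expressed in E. coli BL21(DE3) with an N-terminal His6-SUMO tag, purified on His-tag resin, cleaved with SUMO protease, and collected in the flow-through of a second His-tag step. It was desalted into 5 mM phosphate buffer and quantified by BCA. Spectra of protein with or without test compound were recorded in a 0.5 cm path-length cell.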

NQO2 = settings: read-out: IC50, NQO2 inhibition; cited from earlier work

pKd (TR4-LBD [1]) | pEC50 (TR4) | Luciferase activity (TR4 transactivation), validation of the reporter system (TR4) | CD characteristic peak for α-helix at 208 nm (TR4-LBD [2]) | Effect on TR4 transactivation (TR4) | Efficiency relative to ATRA (EC50 ratio) (TR4; genistein EC50 2.42 μM vs ATRA 23.8 μM) | CD characteristic peak for the β-sheet at 216 nm (TR4-LBD [2]) | SMILES | Effect on TR4 transactivation in the presence of ATRA (TR4) | pIC50 (NQO2)
7.07 | 4.43 | suppressed |  |  |  |  | C=C(c1ccc(C(=O)O)cc1)c1cc2c(cc1C)C(C)(C)CCC2(C)C [bexarotene] |  | 
 | 5.62 |  | significantly increased | most potent activator | approximately 10 times |  | O=c1c(-c2ccc(O)cc2)coc2cc(O)cc(O)c12 [Genistein] | equivalent to that of genistein single treatment | 
4.00 |  | elevated |  |  |  |  | CC1=C(/C=C/C(C)=C/C=C/C(C)=C/C(=O)O)C(C)(C)CCC1 [ATRA, all-trans-retinoic acid] |  | 
 | 5.98 |  |  | most potent inhibitor |  | significantly reduced | Cc1cn(-c2cc(NC(=O)c3ccc(C)c(Nc4nccc(-c5cccnc5)n4)c3)cc(C(F)(F)F)c2)cn1 [Nilotinib (AMN-107)] | almost blocked the activation of TR4 by ATRA | 5.74
